From PMC7507839 (Investigational new drugs, 2018)
Entries after “also recorded” stand apart in the source; their conditions may differ.

Experiments:
tyrosine kinases = conditions: cited from earlier work
c-Met [1] = conditions: read-out: IC50 towards c-Met; cited from earlier work
medullary thyroid cancer = conditions: monotherapy; cited from earlier work
GTL-16 xenograft = conditions: twice-daily 100 mg/kg orally, cited from earlier work
[2] = test system: gastric and non-small cell lung cell lines; conditions: a number of cell lines; most pronounced in gastric and non-small cell lung cell lines; cited from earlier work
[3] = test system: non-small cell lung cancer cell lines; conditions: high c-Met expressing cell lines; cited from earlier work
[4] = test system: metastatic or locally advanced solid tumors; experiment: anti-tumor activity; assay type: in vivo, human
Procedure, shortened: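 Adults with histologically confirmed metastatic or locally advanced solid tumors lacking standard therapy, ECOG 0–1, received test compound twice daily from 50 mg in escalating cohorts. Cycle 1 was 14 days followed by a 1-week holiday, cycles 2–4 were 14 days, and cycles from 5 on were 28 days. RECIST 1.0 imaging at end of cycle 4, then every two cycles. All patients dosed at least once analysed.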

[5] = plasma pharmacokinetics in patients; assay type: in vivo, human
[6] = test system: ovarian cancer cell lines; conditions: with paclitaxel + carboplatin, multiple ovarian cancer cell lines; cited from earlier work
[7] = test system: patients with metastatic or locally advanced solid tumors; experiment: Phase I dose escalation: safety, DLT, MTD; assay type: in vivo
c-Met [8] = conditions: A549 non-small cell lung carcinoma cell line; cited from earlier work
c-Met [9] = conditions: GTL-16 gastric cancer cells, cited from earlier work
[10] = Dose Level 5, 550 mg BID, Fatigue
[11] = Dose Level 6, 750 mg BID, Nausea
[12] = Dose Level 7, 1050 mg BID, Nausea
[13] = Dose Level 7, 1050 mg BID, Vomiting
[14] = Dose Level 8, 1500 mg BID, Elevated ALT
[15] = Dose Level 8, 1500 mg BID, Elevated AST
[16] = Dose Level 8, 1500 mg BID, Elevated Amylase
[17] = Dose Level 8, 1500 mg BID, Hypokalaemia

O=C1NC(=O)[C@@H](c2cn3c4c(cccc24)CCC3)[C@@H]1c1c[nH]c2ccccc12 [tivantinib, reference compound]
selectivity (tyrosine kinases): only binds to c-Met | IC50 (c-Met [1]): 100 nM

COc1cc2nccc(Oc3ccc(NC(=O)C4(C(=O)Nc5ccc(F)cc5)CC4)cc3)c2cc1OC [cabozantinib]
IC50 (c-Met [1]): 1.3 nM | response rate (medullary thyroid cancer): 49%

Cn1cc(-c2cnc3ccc4ccc(CS(=O)(=O)NCc5ccccn5)cc4c(=O)c3c2)cn1 [MK-8033, 1-[3-(1-methyl-1H-pyrazol-4-yl)-5-oxo-5H-benzo[4,5]cyclohepta[1,2-b]pyridin-7-yl] -N-(pyridin-2-ylmethyl)methanesulfonamide]
plasma concentrations relative to IC50 for target inhibition (GTL-16 xenograft; mice): exceeding the IC50 for target inhibition for 24 h/day | tolerability (GTL-16 xenograft; mice): well-tolerated | pathway activation and tumor growth (GTL-16 xenograft): inhibited | selectivity (tyrosine kinases): target multiple tyrosine kinases | IC50 for proliferation [2]: sub-micromolar | radiosensitization [3]: radiosensitized | median progression-free survival (PFS) ([4]; 95% confidence interval 42–115 days): 57 days | PFS rate ([4]; at 6 weeks): 80.4% | PFS rate ([4]; at 12 weeks): 15.2% | patients with stable disease (SD), % ([4]; best response): 18.2% | patients with partial response (PR) ([4]; endometrioid adenocarcinoma): One | patients with best response of progressive disease (PD), % ([4]; human, in vivo): 71.7% | PFS of the responding patient ([4]; patient with endometrioid adenocarcinoma): 846 days | max concentration versus dose ([5]; 50 to 1500 mg BID, dose proportionality not assessable): appears to increase with dose | Day 14/Day 1 geometric mean accumulation ratios for Cmax ([5]; 200 to 1500 mg BID dose range, not conclusive): 1.2 to 4.2 | impact of co-administered omeprazole on steady state Cmax, AUC0–12h and Tmax ([5]; Part C, 770 mg BID with or without 20 mg omeprazole, two patients): no effect; also recorded: does not appear to strongly impact | Tmax ([5]; human, plasma, oral): 1 to 3 h | IC50 (c-Met [1]): 1 nM | cell growth inhibition in combination with chemotherapy [6]: synergized | No. of Subjects with a DLT ([7]; Dose Level 1 (n = 1), 50 mg BID, Total): 0 | No. of Subjects with a DLT ([7]; Dose Level 2 (n = 1), 100 mg BID, Total): 0 | No. of Subjects with a DLT ([7]; Dose Level 3 (n = 3), 200 mg BID, Total): 0 | No. of Subjects with a DLT ([7]; Dose Level 4 (n = 4), 400 mg BID, Total): 0 | No. of Subjects with a DLT ([7]; Dose Level 5 (n = 7), 550 mg BID, Fatigue): 1 | No. of Subjects with a DLT ([7]; Dose Level 5 (n = 7), 550 mg BID, Total): 1 | Number of DLTs Grade 1 [7, 10]: 0 | Number of DLTs Grade 2 [7, 10]: 0 | Number of DLTs Grade 3 [7, 10]: 1 | Number of DLTs Grade 4 [7, 10]: 0 | No. of Subjects with a DLT ([7]; Dose Level 6 (n = 18), 750 mg BID, Nausea): 1 | No. of Subjects with a DLT ([7]; Dose Level 6 (n = 18), 750 mg BID, Total): 1 | Number of DLTs Grade 1 [7, 11]: 0 | Number of DLTs Grade 2 [7, 11]: 1 | Number of DLTs Grade 3 [7, 11]: 0 | Number of DLTs Grade 4 [7, 11]: 0 | No. of Subjects with a DLT ([7]; Dose Level 7 (n = 6), 1050 mg BID, Nausea): 2 | No. of Subjects with a DLT ([7]; Dose Level 7 (n = 6), 1050 mg BID, Total): 2 | No. of Subjects with a DLT ([7]; Dose Level 7 (n = 6), 1050 mg BID, Vomiting): 2 | Number of DLTs Grade 1 [7, 12]: 0 | Number of DLTs Grade 2 [7, 12]: 0 | Number of DLTs Grade 3 [7, 12]: 2 | Number of DLTs Grade 4 [7, 12]: 0 | Number of DLTs Grade 1 [7, 13]: 0 | Number of DLTs Grade 2 [7, 13]: 1 | Number of DLTs Grade 3 [7, 13]: 1 | Number of DLTs Grade 4 [7, 13]: 0 | No. of Subjects with a DLT ([7]; Dose Level 8 (n = 3), 1500 mg BID, Elevated ALT): 1 | No. of Subjects with a DLT ([7]; Dose Level 8 (n = 3), 1500 mg BID, Elevated AST): 1 | No. of Subjects with a DLT ([7]; Dose Level 8 (n = 3), 1500 mg BID, Elevated Amylase): 1 | No. of Subjects with a DLT ([7]; Dose Level 8 (n = 3), 1500 mg BID, Hypokalaemia): 1 | No. of Subjects with a DLT ([7]; Dose Level 8 (n = 3), 1500 mg BID, Total): 2 | Number of DLTs Grade 1 [7, 14]: 0 | Number of DLTs Grade 2 [7, 14]: 0 | Number of DLTs Grade 3 [7, 14]: 1 | Number of DLTs Grade 4 [7, 14]: 0 | Number of DLTs Grade 1 [7, 15]: 0 | Number of DLTs Grade 2 [7, 15]: 0 | Number of DLTs Grade 3 [7, 15]: 1 | Number of DLTs Grade 4 [7, 15]: 0 | Number of DLTs Grade 1 [7, 16]: 0 | Number of DLTs Grade 2 [7, 16]: 0 | Number of DLTs Grade 3 [7, 16]: 1 | Number of DLTs Grade 4 [7, 16]: 0 | Number of DLTs Grade 1 [7, 17]: 0 | Number of DLTs Grade 2 [7, 17]: 0 | Number of DLTs Grade 3 [7, 17]: 0 | Number of DLTs Grade 4 [7, 17]: 1 | No. of Subjects with a DLT ([7]; Part C - (n = 3), 750 mg BID, Total): 0 | patients who died during the study ([7]; determined by investigators to be unrelated to MK-8033): Five | maximum tolerated dose (MTD) ([7]; dose level 6, oral): 750 mg BID | recommended phase II dose (RP2D) ([7]; dose level 6, acute and chronic toxicity, TITE-CRM): 750 mg BID | Alopecia, All Grades, % ([7]; treatment-related, n = 46): 19.6% | Anorexia, All Grades, % ([7]; treatment-related, n = 46): 17.4% | Decreased Hemoglobin, All Grades, % ([7]; treatment-related, n = 46): 6.5% | Decreased Hemoglobin, Grade ≥ 3, % ([7]; treatment-related, n = 46): 2.2% | Diarrhea, All Grades, % ([7]; treatment-related, n = 46): 6.5% | Dysgeusia, All Grades, % ([7]; treatment-related, n = 46): 8.7% | Dyspepsia, All Grades, % ([7]; treatment-related, n = 46): 6.5% | Dyspepsia, Grade ≥ 3, % ([7]; treatment-related, n = 46): 4.3% | Elevated ALT, All Grades, % ([7]; treatment-related, n = 46): 17.4% | Elevated ALT, Grade ≥ 3, % ([7]; treatment-related, n = 46): 2.2% | Elevated AST, All Grades, % ([7]; treatment-related, n = 46): 10.9% | Elevated AST, Grade ≥ 3, % ([7]; treatment-related, n = 46): 2.2% | Elevated Amylase, All Grades, % ([7]; treatment-related, n = 46): 6.5% | Elevated Amylase, Grade ≥ 3, % ([7]; treatment-related, n = 46): 4.3% | Elevated Creatinine, All Grades, % ([7]; treatment-related, n = 46): 13.0% | Elevated Lipase, All Grades, % ([7]; treatment-related, n = 46): 6.5% | Elevated Lipase, Grade ≥ 3, % ([7]; treatment-related, n = 46): 4.3% | Fatigue, All Grades, % ([7]; treatment-related, n = 46): 28.3% | Fatigue, Grade ≥ 3, % ([7]; treatment-related, n = 46): 2.2% | Headache, All Grades, % ([7]; treatment-related, n = 46): 6.5% | Hypokalemia, All Grades, % ([7]; treatment-related, n = 46): 6.5% | Hypokalemia, Grade ≥ 3, % ([7]; treatment-related, n = 46): 2.2% | Lymphopenia, All Grades, % ([7]; treatment-related, n = 46): 8.7% | Lymphopenia, Grade ≥ 3, % ([7]; treatment-related, n = 46): 4.3% | Nausea, All Grades, % ([7]; treatment-related, n = 46): 21.7% | Nausea, Grade ≥ 3, % ([7]; treatment-related, n = 46): 4.3% | Vomiting, All Grades, % ([7]; treatment-related, n = 46): 13.0% | Vomiting, Grade ≥ 3, % ([7]; treatment-related, n = 46): 2.2% | HGF-induced phosphorylation of c-Met (c-Met [8]): inhibited | phosphorylation of AKT and ERK1/2 (c-Met [8]): inhibited | autophosphorylation of c-Met in the C-terminal docking site (c-Met [9]; constitutively activated c-MET): potently inhibited | downstream signaling events such as ERK1/2 and AKT (c-Met [9]): inhibited
